Assays:
[1] = tested on: MCF7; assay: Cytotoxicity against human MCF7 cells assessed as decrease in cell viability after 72 hrs by CellTiter-Glo luminescence assay; format: functional, cell-based; conditions: MCF7, 72 h
Summary of the method: (§1)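 Breast cancer lines were maintained in RPMI 1640 with 10% FBS and pen/strep at 37 °C and 5% CO2. Cells were plated at 1000/well, allowed 24 h, then treated 72 h with agents at 1.5–100 μM (diluted in phosphate buffer from a 100 mM DMSO stock). Paclitaxel at 0.01–10 μM served as the reference. Luminescent ATP read-out was used, with IC50 computed relative to 0.1% DMSO controls.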

[2] = tested on: MCF-10A; assay: Cytotoxicity against human MCF10A cells assessed as decrease in cell viability after 72 hrs by CellTiter-Glo luminescence assay; format: cell-based
Summary of the method: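 MCF10A (non-tumorigenic breast epithelial) cells were grown with 5% horse serum, 20 ng/mL EGF, 0.5 μg/mL hydrocortisone, 10 μg/mL insulin, and pen/strep at 37 °C and 5% CO2. Cells were seeded at 1000/well for 24 h, then exposed 72 h to 1.5–100 μM test agent diluted in phosphate buffer from a 100 mM DMSO stock. Viability was read by ATP luminescence. IC50 was calculated versus 0.1% DMSO-treated cells.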

[3] = tested on: MDA-MB-231; assay: Cytotoxicity against human MDA-MB-231 cells assessed as decrease in cell viability after 72 hrs by CellTiter-Glo luminescence assay; format: functional, cell-based; conditions: MDA-MB-231, 72 h; summary of the method: as §1
[4] = tested on: MDA-MB-468; assay: Cytotoxicity against human MDA-MB-468 cells assessed as decrease in cell viability after 72 hrs by CellTiter-Glo luminescence assay; format: functional, cell-based; conditions: MDA-MB-468, 72 h; summary of the method: as §1

Compound	IC50 [1] [µM]	IC50 [2] [µM]	IC50 [3] [µM]	IC50 [4] [µM]
CC(=O)O[C@H]1C(=O)[C@@]2(C)[C@H]([C@H](OC(=O)c3ccccc3)[C@]3(O)C[C@H](OC(=O)[C@H](O)[C@@H](NC(=O)c4ccccc4)c4ccccc4)C(C)=C1C3(C)C)[C@]1(OC(C)=O)CO[C@@H]1C[C@@H]2O [PACLITAXEL]	0.0088	0.0058	0.059	0.0061
COc1cc2cc([C@@H]3[C@H](C(C)=O)[C@@H](C(C)=O)[C@@H]3c3cc4cc(OC)c(OC)cc4c4c3CN3CCC[C@@H]3C4)c3c(c2cc1OC)C[C@@H]1CCCN1C3	> 10	> 10	> 10	7.4
COc1cc2cc([C@@H]3[C@@H](C(C)=O)[C@H](C(C)=O)[C@@H]3c3cc4cc(OC)c(OC)cc4c4c3CN3CCC[C@@H]3C4)c3c(c2cc1OC)C[C@@H]1CCCN1C3	> 10	> 10	> 10	> 10
COc1cc2c3c(c4ccc(OC)c(Cl)c4c2cc1OC)CN1CCCC1C3 (racemic)	0.91	10.7	0.48	0.038
COc1cc2cc(CO)c3c(c2cc1OC)CC1CCCN1C3 (racemic)	> 10	> 10	> 10	> 10
COc1cc2cc(C3C(C(C)=O)C(C(C)=O)C3c3cc4cc(OC)c(OC)cc4c4c3CN3CCCC3C4)c3c(c2cc1OC)CC1CCCN1C3 (racemic)	> 10	> 10	> 10	> 10

From ChEMBL document CHEMBL4130447, “A Bis-benzopyrroloisoquinoline Alkaloid Incorporating a Cyclobutane Core and a Chlorophenanthroindolizidine Alkaloid with Cytotoxic Activity from Ficus fistulosa var. tengerensis” (J Nat Prod, 2017)
